Measured values from ChEMBL document CHEMBL3259707, “Design and synthesis of human ABCB1 (P-glycoprotein) inhibitors by peptide coupling of diverse chemical scaffolds on carboxyl and amino termini of (S)-valine-derived thiazole amino acid” (J Med Chem, 2014).

How the values were obtained:
[1] = Cytotoxicity against human SW620 cells assessed as cell survival at 10 uM by MTT assay; type: cell-based, SW-620; conditions: read-out: Activity
In short: (§1)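 Cells seeded at 5000–6000 per well in triplicate, attached 24 h at 37 °C, 5% CO2, then exposed to compound for 72 h. MTT (4 mg/mL) added for 4 h, formazan dissolved in DMSO, absorbance read at 570 nm. Four independent experiments. HEK/ABCB1 and HEK293 kept in DMEM with G418 (2 mg/mL). All lines drug-free for over 2 weeks beforehand.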

[2] = target: T1, ATP-dependent translocase ABCB1 (Homo sapiens, UniProt P08183); experiment: Inhibition of human wild type P-gp expressed in BacMam virus infected human HeLa cells assessed as calcein-AM accumulation after 10 mins by flow cytometry; type: cell-based
T1 sequence (P08183 whole entry): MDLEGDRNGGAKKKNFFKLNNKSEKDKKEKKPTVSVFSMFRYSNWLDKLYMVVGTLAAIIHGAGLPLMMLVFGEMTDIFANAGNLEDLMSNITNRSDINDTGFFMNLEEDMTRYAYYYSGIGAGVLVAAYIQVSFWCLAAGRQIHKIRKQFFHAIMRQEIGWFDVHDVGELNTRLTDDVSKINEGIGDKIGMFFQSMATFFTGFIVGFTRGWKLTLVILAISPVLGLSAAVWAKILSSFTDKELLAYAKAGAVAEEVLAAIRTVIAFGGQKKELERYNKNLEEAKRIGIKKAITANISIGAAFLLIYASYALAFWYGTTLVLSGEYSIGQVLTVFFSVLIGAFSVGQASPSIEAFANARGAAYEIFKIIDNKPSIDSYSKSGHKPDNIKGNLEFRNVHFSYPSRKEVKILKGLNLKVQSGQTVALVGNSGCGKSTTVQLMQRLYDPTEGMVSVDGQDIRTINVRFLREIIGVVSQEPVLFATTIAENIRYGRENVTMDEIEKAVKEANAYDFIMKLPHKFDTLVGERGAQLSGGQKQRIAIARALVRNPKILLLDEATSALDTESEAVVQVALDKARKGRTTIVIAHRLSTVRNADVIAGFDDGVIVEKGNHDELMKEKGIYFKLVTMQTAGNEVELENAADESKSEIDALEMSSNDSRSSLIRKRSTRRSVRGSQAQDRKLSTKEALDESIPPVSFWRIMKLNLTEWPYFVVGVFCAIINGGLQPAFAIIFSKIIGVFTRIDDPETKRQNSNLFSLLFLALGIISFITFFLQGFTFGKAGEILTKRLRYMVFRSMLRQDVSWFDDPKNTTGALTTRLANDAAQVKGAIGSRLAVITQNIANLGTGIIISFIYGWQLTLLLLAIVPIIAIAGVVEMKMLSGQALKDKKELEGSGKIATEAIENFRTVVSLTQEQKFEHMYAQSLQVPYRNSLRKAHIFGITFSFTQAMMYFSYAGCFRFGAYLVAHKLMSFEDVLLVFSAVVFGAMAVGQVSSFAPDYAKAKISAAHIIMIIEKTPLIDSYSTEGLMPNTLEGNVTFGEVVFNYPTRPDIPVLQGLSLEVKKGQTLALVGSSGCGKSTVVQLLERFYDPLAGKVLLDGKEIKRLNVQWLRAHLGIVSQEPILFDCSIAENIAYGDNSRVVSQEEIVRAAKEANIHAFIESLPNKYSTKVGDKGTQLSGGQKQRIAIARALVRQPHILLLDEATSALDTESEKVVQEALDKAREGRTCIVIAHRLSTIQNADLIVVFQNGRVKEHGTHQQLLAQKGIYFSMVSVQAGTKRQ
In short: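 HeLa cells transduced with BacMam WT-P-gp (10–15 particles/cell); 10 mM butyric acid added after 3–4 h, grown overnight at 37 °C. Trypsinized cells exposed to compound, then 0.5 μM calcein-AM for 10 min at 37 °C in the dark. […] Two independent experiments in triplicate, ± SD.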

[3] = Cytotoxicity against human SW620/Ad300 cells overexpressing ABCB1 assessed as cell survival at 10 uM by MTT assay; type: ADME, cell-based, SW-620; conditions: SW620/Ad300 cells that overexpress ABCB1, read-out: Activity; in short: as §1
[4] = Cytotoxicity against human HEK293 cells assessed as cell survival at 10 uM by MTT assay; type: cell-based; conditions: read-out: Activity; in short: as §1
[5] = Cytotoxicity against human HEK293 cells overexpressing human ABCB1 assessed as cell survival at 10 uM by MTT assay; type: ADME, cell-based; conditions: HEK293 cells that overexpress human ABCB1, read-out: Activity; in short: as §1
[6] = target: T1, ATP-dependent translocase ABCB1; experiment: Reversal of Pgp-1-mediated multidrug resistance in human SW620 cells assessed as potentiation of paclitaxel cytotoxicity at 1 uM treated for 2 hrs prior to paclitaxel challenge measured after 72 hrs by MTT assay relative to paclitaxel alone-treated control; type: cell-based; conditions: sw-620, 72 h
In short: (§2)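 MTT reversal assay. Cells seeded 5000–6000/well and attached 24 h; modulator added 2 h before graded paclitaxel; 72 h at 37 °C; MTT 4 h, DMSO solubilisation, A570. Paclitaxel IC50 taken from killing curves. Fold-resistance = paclitaxel IC50 (± modulator) ÷ paclitaxel IC50 in parental SW620 or HEK293. Four independent experiments in triplicate, mean ± SEM. Cells drug-free >2 weeks beforehand.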

[7] = target: T1, ATP-dependent translocase ABCB1; experiment: Reversal of Pgp-1-mediated multidrug resistance in human SW620 cells assessed as potentiation of paclitaxel cytotoxicity at 3 uM treated for 2 hrs prior to paclitaxel challenge measured after 72 hrs by MTT assay relative to paclitaxel alone-treated control; type: cell-based; conditions: sw-620, 72 h; in short: as §2
[8] = target: T1, ATP-dependent translocase ABCB1; experiment: Reversal of Pgp-1-mediated multidrug resistance in human SW620 cells assessed as potentiation of paclitaxel cytotoxicity at 10 uM treated for 2 hrs prior to paclitaxel challenge measured after 72 hrs by MTT assay relative to paclitaxel alone-treated control; type: cell-based; conditions: sw-620, 72 h
In short: (§3)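 Cells seeded at 5000–6000/well, attached 24 h at 37 °C, 5% CO2, then preincubated 2 h ± reversal agent before paclitaxel dilutions; after 72 h, MTT (4 mg/mL) 4 h, formazan dissolved in DMSO, absorbance 570 nm. Paclitaxel IC50 from killing curves; fold-resistance = IC50 divided by parental paclitaxel IC50. Four independent experiments in triplicate. HEK lines kept with G418 (2 mg/mL).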

[9] = target: T1, ATP-dependent translocase ABCB1; experiment: Reversal of Pgp-1-mediated multidrug resistance in human SW620/Ad300 cells overexpressing ABCB1 assessed as potentiation of paclitaxel cytotoxicity at 1 uM treated for 2 hrs prior to paclitaxel challenge measured after 72 hrs by MTT assay relative to paclitaxel alone-treated control; type: cell-based; conditions: sw-620, 72 h; in short: as §2
[10] = target: T1, ATP-dependent translocase ABCB1; experiment: Reversal of Pgp-1-mediated multidrug resistance in human SW620/Ad300 cells overexpressing ABCB1 assessed as potentiation of paclitaxel cytotoxicity at 3 uM treated for 2 hrs prior to paclitaxel challenge measured after 72 hrs by MTT assay relative to paclitaxel alone-treated control; type: cell-based; conditions: sw-620, 72 h; in short: as §2
[11] = target: T1, ATP-dependent translocase ABCB1; experiment: Reversal of Pgp-1-mediated multidrug resistance in human SW620/Ad300 cells overexpressing ABCB1 assessed as potentiation of paclitaxel cytotoxicity at 10 uM treated for 2 hrs prior to paclitaxel challenge measured after 72 hrs by MTT assay relative to paclitaxel alone-treated control; type: cell-based; conditions: sw-620, 72 h; in short: as §3
[12] = target: T1, ATP-dependent translocase ABCB1; experiment: Reversal of Pgp-1-mediated multidrug resistance in human HEK293 cells assessed as potentiation of paclitaxel cytotoxicity at 1 uM treated for 2 hrs prior to paclitaxel challenge measured after 72 hrs by MTT assay relative to paclitaxel alone-treated control; type: cell-based; conditions: hek293, 72 h; in short: as §2
[13] = target: T1, ATP-dependent translocase ABCB1; experiment: Reversal of Pgp-1-mediated multidrug resistance in human HEK293 cells assessed as potentiation of paclitaxel cytotoxicity at 3 uM treated for 2 hrs prior to paclitaxel challenge measured after 72 hrs by MTT assay relative to paclitaxel alone-treated control; type: cell-based; conditions: hek293, 72 h; in short: as §2
[14] = target: T1, ATP-dependent translocase ABCB1; experiment: Reversal of Pgp-1-mediated multidrug resistance in human HEK293 cells assessed as potentiation of paclitaxel cytotoxicity at 10 uM treated for 2 hrs prior to paclitaxel challenge measured after 72 hrs by MTT assay relative to paclitaxel alone-treated control; type: cell-based; conditions: hek293, 72 h; in short: as §3
[15] = target: T1, ATP-dependent translocase ABCB1; experiment: Reversal of Pgp-1-mediated multidrug resistance in human HEK293 cells overexpressing human ABCB1 assessed as potentiation of paclitaxel cytotoxicity at 1 uM treated for 2 hrs prior to paclitaxel challenge measured after 72 hrs by MTT assay relative to paclitaxel alone-treated control; type: cell-based; conditions: hek293, 72 h; in short: as §2
[16] = target: T1, ATP-dependent translocase ABCB1; experiment: Reversal of Pgp-1-mediated multidrug resistance in human HEK293 cells overexpressing human ABCB1 assessed as potentiation of paclitaxel cytotoxicity at 3 uM treated for 2 hrs prior to paclitaxel challenge measured after 72 hrs by MTT assay relative to paclitaxel alone-treated control; type: cell-based; conditions: hek293, 72 h; in short: as §2
[17] = target: T1, ATP-dependent translocase ABCB1; experiment: Reversal of Pgp-1-mediated multidrug resistance in human HEK293 cells overexpressing human ABCB1 assessed as potentiation of paclitaxel cytotoxicity at 10 uM treated for 2 hrs prior to paclitaxel challenge measured after 72 hrs by MTT assay relative to paclitaxel alone-treated control; type: cell-based; conditions: hek293, 72 h; in short: as §3
[18] = target: T1, ATP-dependent translocase ABCB1; experiment: Displacement of […] from ABCB1 (unknown origin) expressed in High Five insect cell membrane preincubated for 10 mins by autoradiography
In short: (§4)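 Compound 0–20 μM, 10 min at 37 °C. Then [125I]-IAAP (2200 Ci/mmol; 4–6 nM) added for 5 min under minimal light. UV 365 nm for 10 min, labeling read by autoradiography. Two independent experiments; curve fitted by one-phase decay.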

[19] = target: T1, ATP-dependent translocase ABCB1; experiment: Displacement of […] from ABCB1 (unknown origin) expressed in High Five insect cell membrane at >5 uM preincubated for 10 mins by autoradiography; in short: as §4
[20] = Retardation factor of the compound using EtOAc-n-hexane at ratio of 3:2 by thin layer chromatography; type: physicochemical
[21] = target: T1, ATP-dependent translocase ABCB1; experiment: Stimulation of ATPase activity of ABCB1 (unknown origin) expressed in High Five insect cell membrane assessed as ATP hydrolysis at >2.5 uM relative to control
[22] = target: T1, ATP-dependent translocase ABCB1; experiment: Stimulation of ATPase activity of ABCB1 (unknown origin) expressed in High Five insect cell membrane assessed as ATP hydrolysis at 0.5 to 2.5 uM relative to control
[23] = target: T1, ATP-dependent translocase ABCB1; experiment: Stimulation of ATPase activity of ABCB1 (unknown origin) expressed in High Five insect cell membrane assessed as ATP hydrolysis
In short: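 Vanadate-sensitive ATPase of P-gp in crude High Five membranes (10 μg protein/100 μL). Compound 0–10 μM, with and without 0.3 mM sodium orthovanadate, in ATPase assay buffer. […] Three independent experiments in duplicate, mean ± SEM.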

[24] = Retention time of the compound by HPLC analysis; type: physicochemical
In short: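 Reverse-phase C18 HPLC, isocratic acetonitrile/water 60:40, 1.0 mL/min, UV 254 nm; purity from major-peak area.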

For COc1cc(C(=O)N[C@H](c2nc(C(=O)Nc3ccccc3C(=O)c3ccccc3)cs2)C(C)C)cc(OC)c1OC, the viability at 10 µM [1] was > 85%, the IC50 [2] was 1 µM and the “inhibition (INH)” value ([2]; human, hela, 10 min) was “Dose-dependent effect”. The viability at 10 µM [3] was > 85%, the viability at 10 µM [4] was > 85% and the viability at 10 µM [5] was > 85%. It also gave a Ratio [6] of 1.2, a Ratio [7] of 1 and a Ratio [8] of 1. The Ratio [9] was 31, the Ratio [10] was 8.5 and the Ratio [11] was 1.8. For the same compound, the Ratio [12] was 1, the Ratio [13] was 1 and the Ratio [14] was 1. The Ratio [15] was 12.9, the Ratio [16] was 3.1 and the Ratio [17] was 2. The “inhibition (INH)” value [18] was “Dose-dependent effect”, the IC50 [19] was 0.72 µM and the “inhibition (INH)” value ([19]; human) was 90%. For the same compound, the Rf [20] was 0.45, the Ratio [21] was 1.8 and the Ratio [22] was 2. For the same compound, the EC50 [23] was 0.027 µM, the Activity ([23]; human) was “Dose-dependent effect” and the Retention_time [24] was 9.4 min.
